Measured values from ChEMBL document CHEMBL1153564 (Antimicrob Agents Chemother, 2008).
In brackets after ≈: the same amount, converted by molar mass. Activity calls are given as the source filed them. The rule behind the calls is not given here. Starred links: 1 amine or outer side, 2 acyl side, 3 side chain; linkers in the order of their positions; H or OH if unused. Positions of bridges follow the written chain, without caps; N, C: chain ends. Non-standard residues stand in square brackets, D forms with d. Residues, ends and D or L forms follow the SMILES beside them. *: point of attachment. pTerphenylCO(4''-OnC5H11) = CCCCCOc1ccc(-c2ccc(-c3ccc(C(=O)*)cc3)cc2)cc1; Orn(4R-OH,5R-OH) = O=C([C@H](C[C@@H](O)[C@@H](O)N[*:3])N[*:1])[*:2]; hTyr(3S-OH,4S-OH) = N[C@H](C(=O)O)[C@H](O)[C@@H](O)c1ccc(O)cc1; Pro(3S-OH,4S-Me) = C[C@H]1CN[C@H](C(=O)O)[C@H]1O; Hyp = O=C(O)[C@@H]1C[C@@H](O)CN1

Key:
[1] = test system: Nakaseomyces glabratus; assay: Antifungal activity against Candida glabrata 5592 assessed as complete growth inhibition after 24 hrs by CLSI end point method; assay type: functional; details: Nakaseomyces glabratus, 5592, 24 h
Method in brief: (§1)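 Two end points were read against the drug-free control well: partial growth inhibition (the CLSI end point) and complete inhibition. Run in duplicate on four separate occasions; the value is the mean. Drug stock was made in DMSO and diluted in 0.9% NaCl.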

[2] = test system: Candida albicans; assay: Antifungal activity against Candida albicans 580 infected in neutropenic ICR/Swiss mouse candidiasis model assessed as dose required to maintain […] of 3.81 +/- 0.33 log10CFU per kidney administered intraperitoneally every 24 hrs up to 4 days measured per 24 hrs; assay type: functional
Method in brief: (§2)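 Neutropenic mice (cyclophosphamide sc on days −4, −1 and +2) were infected iv 2 h before therapy. Five total doses from 0.078 to 20 mg/kg/24 h were given ip q24h for 4 days, three mice per regimen. Kidney CFU were measured at the end of therapy. Static and 1-log-kill doses were derived from a Hill sigmoid dose-effect fit.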

[3] = Cmax in human at 100 mg/day; assay type: ADME, organism-based; parameters: dose 100 mg/day; details: in vivo
[4] = test system: Nakaseomyces glabratus; assay: Antifungal activity against Candida glabrata 33616 assessed as partial growth inhibition after 24 hrs by CLSI end point method; assay type: functional; details: Nakaseomyces glabratus, 33616, 24 h; method in brief: as §1
[5] = test system: Candida albicans; assay: Antifungal activity against Candida albicans K-1 infected in neutropenic ICR/Swiss mouse candidiasis model assessed as dose required to maintain […] of 3.90 +/- 0.15 log10CFU per kidney administered intraperitoneally every 24 hrs up to 4 days measured per 96 hrs; assay type: functional
Method in brief: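 Neutropenic mice were infected iv with C. albicans K-1 2 h before therapy. Total doses of 1.25, 5, 20, 80 and 320 mg/kg/96 h were split into 1, 2, 4 or 6 ip doses (q96h, q48h, q24h, q16h), three mice per regimen. Effect is the log10 CFU/kidney relative to untreated controls at 96 h. Static and 1-log doses were taken from a Hill model fit.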

[6] = test system: Candida albicans; assay: Antifungal activity against Candida albicans K-1 infected in neutropenic ICR/Swiss mouse candidiasis model assessed as reduction of […] in kidney at 1.25 mg/kg, ip administered 2 hrs postinfection as single dose measured within 1 to 4 hrs post dosing by time-kill assay; assay type: functional, organism-based; parameters: dose 1.25 mg/kg
Method in brief: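 Neutropenic mice given a single ip dose (1.25, 5 or 20 mg/kg) 2 h after tail-vein infection. Kidneys from 3 mice per time point collected nine times over 96 h. Homogenates serially diluted 1:10 and plated on SDA, 24 h at 35°C. Detection limit 100 CFU/ml.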

[7] = test system: Nakaseomyces glabratus; assay: Antifungal activity against Candida glabrata 513 infected in neutropenic ICR/Swiss mouse candidiasis model assessed as dose required to maintain […] burden of 1.83 +/- 0.54 log10CFU per kidney administered intraperitoneally every 24 hrs up to 4 days measured per 24 hrs; assay type: functional
[8] = test system: Candida albicans; assay: Antifungal activity against Candida albicans K-1 assessed as partial growth inhibition after 24 hrs by CLSI end point method; assay type: functional; details: K-1, 24 h
Method in brief: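 CLSI M27-A2 broth dilution. Two end points read against the drug-free control well: partial inhibition (CLSI end point) and complete inhibition. Run in duplicate on four separate occasions; value is the mean. Drug stock in DMSO, diluted in 0.9% NaCl.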

[9] = test system: Candida albicans; assay: Antifungal activity against Candida albicans K-1 infected in neutropenic ICR/Swiss mouse candidiasis model assessed as suppression of fungal regrowth at 1.25 mg/kg, ip administered 2 hrs postinfection as single dose by time-kill assay; assay type: functional, organism-based; parameters: dose 1.25 mg/kg
Method in brief: (§3)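 Single ip dose of 1.25, 5 or 20 mg/kg given 2 h after iv infection of neutropenic mice. Groups of 3 treated and 3 control mice sampled at 1–24 h intervals over 96 h. Kidney homogenates plated on SDA, 24 h at 35°C. PAFE = time for treated burden to rise 1 log10 CFU/kidney after serum level fell below MIC, minus the same time in controls.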

[10] = test system: Candida albicans; assay: Antifungal activity against Candida albicans 98-17 infected in neutropenic ICR/Swiss mouse candidiasis model assessed as dose required to maintain […] of 3.81 +/- 0.33 log10CFU per kidney administered intraperitoneally every 24 hrs up to 4 days measured per 24 hrs; assay type: functional; method in brief: as §2
[11] = test system: Candida albicans; assay: Antifungal activity against Candida albicans 98-17 infected in neutropenic ICR/Swiss mouse candidiasis model assessed as dose required for 1-log10 reduction in […] per kidney administered intraperitoneally every 24 hrs up to 4 days measured per 24 hrs; assay type: functional; method in brief: as §2
[12] = test system: Mus musculus; assay: Cmax in serum of neutropenic ICR/Swiss mouse candidiasis model at 20 mg/kg, ip up to 4 hrs by reverse-phase high-pressure liquid chromatography; assay type: ADME, organism-based; parameters: dose 20 mg/kg, route intraperitoneal; details: in vivo
Method in brief: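 Infected neutropenic ICR/Swiss mice given single ip doses (5, 20 or 80 mg/kg; 0.2 ml); serum from three isoflurane-anaesthetised mice at 1, 4, 8, 12, 24 and 48 h, stored at −80°C, assayed by reverse-phase HPLC with fluorescence detection, loratadine internal standard, linear 10–50,000 ng/ml. Noncompartmental analysis; half-life by nonlinear least squares.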

[13] = test system: Nakaseomyces glabratus; assay: Antifungal activity against Candida glabrata 37661 assessed as complete growth inhibition after 24 hrs by CLSI end point method; assay type: functional; details: Nakaseomyces glabratus, 37661, 24 h; method in brief: as §1
[14] = test system: Nakaseomyces glabratus; assay: Antifungal activity against Candida glabrata 5376 infected in neutropenic ICR/Swiss mouse candidiasis model assessed as prolongation of fungal growth suppression at 1.25 mg/kg, ip administered 2 hrs postinfection as single dose by time-kill assay; assay type: functional; details: route intraperitoneal; method in brief: as §3
[15] = test system: Candida albicans; assay: Antifungal activity against Candida albicans 98-210 infected in neutropenic ICR/Swiss mouse candidiasis model assessed as dose required to maintain […] of 3.81 +/- 0.33 log10CFU per kidney administered intraperitoneally every 24 hrs up to 4 days measured per 24 hrs; assay type: functional; method in brief: as §2
[16] = test system: Nakaseomyces glabratus; assay: Antifungal activity against Candida glabrata 513 infected in neutropenic ICR/Swiss mouse candidiasis model assessed as fungal count per kidney administered 2 hrs postinfection measured up to 48 hrs; assay type: functional
Method in brief: (§4)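 Female ICR/Swiss mice (23–27 g) made neutropenic with cyclophosphamide s.c. (150 mg/kg day −4, 100 mg/kg day −1, 100 mg/kg day +2). Infected by tail vein with 0.1 ml inoculum (~6.1 log10 CFU/ml). Kidneys of untreated mice were homogenised and plated on SDA for 24 h at 35°C. Growth over 48 h is given as log10 CFU/kidney.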

[17] = test system: Nakaseomyces glabratus; assay: Antifungal activity against Candida glabrata 5376 infected in neutropenic ICR/Swiss mouse candidiasis model assessed as suppression of fungal regrowth at 1.25 mg/kg, ip administered 2 hrs postinfection as single dose by time-kill assay; assay type: functional, organism-based; parameters: dose 1.25 mg/kg; method in brief: as §3
[18] = test system: Nakaseomyces glabratus; assay: Antifungal activity against Candida glabrata 34341 infected in neutropenic ICR/Swiss mouse candidiasis model assessed as fungal count per kidney administered 2 hrs postinfection measured up to 48 hrs; assay type: functional; method in brief: as §4
[19] = test system: Nakaseomyces glabratus; assay: Antifungal activity against Candida glabrata 5376 infected in neutropenic ICR/Swiss mouse candidiasis model assessed as prolongation of fungal growth suppression at 20 mg/kg, ip administered 2 hrs postinfection as single dose by time-kill assay; assay type: functional; details: route intraperitoneal
Method in brief: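 Neutropenic mice were infected i.v. and 2 h later given a single i.p. dose (1.25, 5 or 20 mg/kg). Groups of three treated and three control mice were killed at intervals over 96 h, and kidney CFU were counted on SDA (limit 100 CFU/ml). The post-antifungal effect is t − c: the time for a 1 log10 CFU/kidney increase once serum levels fall below the MIC in treated mice, minus the same time in controls.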

For `CCCCCOc1ccc(-c2ccc(-c3ccc(C(=O)N[C@H]4C[C@@H](O)[C@@H](O)NC(=O)[C@@H]5[C@@H](O)[C@@H](C)CN5C(=O)[C@H]([C@@H](C)O)NC(=O)[C@H]([C@H](O)[C@@H](O)c5ccc(O)cc5)NC(=O)[C@@H]5C[C@@H](O)CN5C(=O)[C@H]([C@@H](C)O)NC4=O)cc3)cc2)cc1` [ANIDULAFUNGIN] ({pTerphenylCO(4''-OnC5H11)}-[Orn(4R-OH,5R-OH)]T[Hyp][hTyr(3S-OH,4S-OH)]T[Pro(3S-OH,4S-Me)]; lactam 1-C), the MIC [1] was 0.12 µg/mL (≈ 0.105 µM), the Activity [2] was 0.94 mg/kg and the Cmax [3] was 11000 ng/mL. For the same compound, the MIC [4] was 1 µg/mL (≈ 0.877 µM), the Activity [5] was 5 mg/kg and the Activity [6] was “Active”. The Activity [7] was 2.45 mg/kg, the MIC [8] was 0.015 µg/mL (≈ 0.0132 µM) and the Activity [9] was “Active”. The Activity [10] was 1.15 mg/kg, the Activity [11] was 1.95 mg/kg and the Cmax [12] was 24000 ng/mL. For the same compound, the MIC [13] was 2 µg/mL (≈ 1.75 µM), the Activity [14] was 19 h and the Activity [15] was 3.37 mg/kg. For the same compound, the log10cfu [16] was 2.43, the Activity [17] was “Active” and the log10cfu [18] was 1.82. For the same compound, the Activity [19] was 67 h.
